Calls of active or inactive are those of the source. The calls are words filed in the database; no cut-off is given here. Square brackets hold non-standard residues; d marks the D form. Peptide text beside a SMILES is read from it. * marks the point of attachment. Acetyl(2-naphthyloxy) = O=C(COc1ccc2ccccc2c1)*; Chg = N[C@H](C(=O)O)C1CCCCC1
Tests used:
[1] = biological target: Growth/differentiation factor 8 (Homo sapiens) (UniProt O14793); assay: Inhibition of myostatin (unknown origin) expressed in HEK293 cells at 0.3 uM incubated for 4 hrs by dual luciferase reporter gene assay; assay type: cell-based
Procedure, shortened: (§1)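 Luciferase reporter assay of myostatin inhibition in HEK293 cells. Peptides were prepared as 3 mM DMSO stocks, then tested at a single final concentration (10, 3 or 0.3 μM). Results are given as mean ± SD (n = 3).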

Mus musculus [2] = assay: In vivo induction of muscular hypertrophy in im dosed mdx mouse assessed as increase in gastrocnemius muscle fiber size administered on 0 and 14 day and measured on day 42 by hematoxylin and eosin staining based assay; assay type: functional, organism-based
Procedure, shortened: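 Male mdx mice aged 5 weeks received intramuscular injections, with saline-injected controls. Gastrocnemius fiber size was assessed histologically by hematoxylin and eosin staining.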

Mus musculus [3] = assay: In vivo induction of muscular hypertrophy in im dosed C57BL/6 mouse assessed as increase in gastrocnemius muscle fiber size administered on 0 and 14 day and measured on day 42 by hematoxylin and eosin staining based assay; assay type: functional, organism-based
[4] = biological target: Growth/differentiation factor 8 (Homo sapiens) (UniProt O14793); assay: Inhibition of myostatin (unknown origin) expressed in HEK293 cells at 10 uM incubated for 4 hrs by dual luciferase reporter gene assay; assay type: cell-based; procedure, shortened: as §1
Mus musculus [5] = assay: In vivo induction of muscular hypertrophy in mdx mouse assessed as increase in weight of TA muscles at 30 nmol, im administered on 0 and 14 day and measured on day 42 by relative to control; assay type: functional
Mus musculus [6] = assay: In vivo induction of muscular hypertrophy in mdx mouse assessed as hind limb strength at 30 nmol, im administered on 0 and 14 day and measured on day 42 by grip strength meter method (reference value: 4.41 +/- 0.31 Kg); assay type: functional
Mus musculus [7] = assay: In vivo induction of muscular hypertrophy in mdx mouse assessed as increase in muscle function at 30 nmol, im administered on 0 and 14 day and measured on day 42 by grip strength meter method relative to control; assay type: functional

Growth/differentiation factor 8 (Homo sapiens), sequence (O14793 267-375 limits assumed): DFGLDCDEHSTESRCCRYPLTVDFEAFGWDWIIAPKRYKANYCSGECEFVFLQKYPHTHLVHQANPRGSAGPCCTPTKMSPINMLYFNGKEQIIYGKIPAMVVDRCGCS

Compound	inhibition [1]	inhibition [4]	further results
CC[C@H](C)[C@H](NC(=O)[C@H](CCC(N)=O)NC(=O)[C@@H](NC(=O)[C@H](CCCCN)NC(=O)[C@@H](NC(=O)[C@H](Cc1c[nH]c2ccccc12)NC(=O)[C@H](CCCNC(=N)N)NC(=O)[C@@H](NC(=O)[C@H](Cc1ccc(O)cc1)NC(=O)[C@@H](N)Cc1c[nH]c2ccccc12)[C@@H](C)CC)[C@@H](C)CC)[C@@H](C)CC)C(=O)N[C@@H](Cc1c[nH]c2ccccc12)C(=O)N[C@@H](CO)C(=O)N[C@@H](CCCCN)C(=O)N[C@H](C(=O)N[C@@H](CCCNC(=N)N)C(=O)N[C@@H](CC(C)C)C(N)=O)C1CCCCC1 (H-WYIRWIKIQIWSK[Chg]RL-NH2)	Active		
H-WYIRWIKIQFWSKLRL-NH2	Active		
H-WYIRWIKIQIWSKLRL-NH2	Active		Activity (Mus musculus [2]): Active; Activity (Mus musculus [3]): Active
H-SRIEWIKIQIWSKLRL-NH2		Active	
H-SRIEWIKIQIISKLRL-NH2		Active	
CC[C@H](C)[C@H](NC(=O)[C@H](CCC(N)=O)NC(=O)[C@@H](NC(=O)[C@H](CCCCN)NC(=O)[C@@H](NC(=O)[C@H](Cc1c[nH]c2ccccc12)NC(=O)[C@H](CCCNC(=N)N)NC(=O)[C@@H](NC(=O)[C@H](Cc1ccc(O)cc1)NC(=O)[C@@H](N)Cc1c[nH]c2ccccc12)[C@@H](C)CC)[C@@H](C)CC)C1CCCCC1)C(=O)N[C@@H](Cc1c[nH]c2ccccc12)C(=O)N[C@@H](CO)C(=O)N[C@@H](CCCCN)C(=O)N[C@H](C(=O)N[C@@H](CCCNC(=N)N)C(=O)N[C@@H](CC(C)C)C(N)=O)C1CCCCC1	Active		
CC[C@H](C)[C@H](NC(=O)[C@H](CCC(N)=O)NC(=O)[C@@H](NC(=O)[C@H](CCCCN)NC(=O)[C@@H](NC(=O)[C@H](Cc1c[nH]c2ccccc12)NC(=O)[C@H](CCCNC(=N)N)NC(=O)[C@@H](NC(=O)[C@H](Cc1ccc(O)cc1)NC(=O)[C@@H](N)Cc1c[nH]c2ccccc12)[C@@H](C)CC)[C@@H](C)CC)C1CCCCC1)C(=O)N[C@@H](Cc1c[nH]c2ccccc12)C(=O)N[C@@H](CO)C(=O)N[C@@H](CCCCN)C(=O)N[C@@H](CC(C)C)C(=O)N[C@@H](CCCNC(=N)N)C(=O)N[C@@H](CC(C)C)C(N)=O (H-WYIRWIK[Chg]QIWSKLRL-NH2)	Active		
H-SRIEAIKIQILSKLRL-NH2		inactive	
CC[C@H](C)[C@H](NC(=O)[C@H](CCCNC(=N)N)NC(=O)[C@H](CO)NC(=O)[C@H](Cc1ccc(O)cc1)NC(=O)[C@H](CCCNC(=N)N)NC(=O)[C@@H](NC(=O)[C@H](CC(N)=O)NC(=O)[C@H](CCC(N)=O)NC(=O)[C@H](CCCNC(=N)N)NC(=O)COc1ccc2ccccc2c1)[C@@H](C)O)C(=O)N[C@@H](CCC(=O)O)C(=O)N[C@@H](Cc1c[nH]c2ccccc12)C(=O)N[C@H](C(=O)N[C@@H](CCCCN)C(=O)N[C@H](C(=O)N[C@@H](CCC(N)=O)C(=O)N[C@H](C(=O)N[C@H](C(=O)N[C@@H](CO)C(=O)N[C@@H](CCCCN)C(=O)N[C@@H](CC(C)C)C(=O)N[C@@H](CCCNC(=N)N)C(=O)N[C@@H](CC(C)C)C(N)=O)[C@@H](C)CC)[C@@H](C)CC)[C@@H](C)CC)[C@@H](C)CC ({Acetyl(2-naphthyloxy)}-RQNTRYSRIEWIKIQIISKLRL-NH2)			Activity (Mus musculus [3]): Active
H-WYIEAIKIQILSKLRL-NH2		Active	
CC[C@H](C)[C@H](NC(=O)[C@H](CCC(N)=O)NC(=O)[C@@H](NC(=O)[C@H](CCCCN)NC(=O)[C@@H](NC(=O)[C@@H](Cc1c[nH]c2ccccc12)NC(=O)[C@H](CCCNC(=N)N)NC(=O)[C@@H](NC(=O)[C@H](Cc1ccc(O)cc1)NC(=O)[C@@H](N)Cc1c[nH]c2ccccc12)[C@@H](C)CC)[C@@H](C)CC)C1CCCCC1)C(=O)N[C@@H](Cc1c[nH]c2ccccc12)C(=O)N[C@@H](CO)C(=O)N[C@@H](CCCCN)C(=O)N[C@H](C(=O)N[C@@H](CCCNC(=N)N)C(=O)N[C@@H](CC(C)C)C(N)=O)C1CCCCC1			Activity (Mus musculus [5]): 114%; Activity (Mus musculus [6]): 5.92 kg/kg; Activity (Mus musculus [7]): 130%
H-WYFRWIKIQIWSKLRL-NH2	Active		

From ChEMBL document CHEMBL4396903, “Chain-Shortened Myostatin Inhibitory Peptides Improve Grip Strength in Mice” (ACS Med Chem Lett, 2019)
